≈ marks a conversion by molar mass, not a printed value.
Legend:
[1] = molecular target: T1, Phosphodiesterase 3 (Homo sapiens, UniProt Q14432+Q13370); assay: Inhibition of human platelet c-AMP phosphodiesterase PDE 3
[2] = species: Homo sapiens; assay: Inhibition of ADP-induced aggregation of human platelets; type: functional
[3] = Aqueous solubility; type: physicochemical; conditions: water; read-out: S
In short: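 Water (0.5 mL) added to 10 mg compound at room temperature, diluted up to […] unless dissolution occurred.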

[4] = molecular target: T1, Phosphodiesterase 3; assay: Inhibition of human platelet cAMP phosphodiesterase PDE 3
In short: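 Human platelet cAMP PDE enzyme preparation; IC50 read from plots of cAMP hydrolysis against compound concentration; mean of duplicate determinations; BMY 20844 positive control.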

## Oc1nc2cc3cc(N4CCN(c5ccccc5)CC4)ccc3[nH]c-2n1
[1]
  IC50: 5000 nM
[2]
  EC50: 8060 nM
[3]
  solubility: < 10000 µg/mL

## CCC(CC)CN1CCN(C(=O)CCCOc2ccc3[nH]c4nc(O)nc-4cc3c2)CC1
[1]
  IC50: 1 nM
[2]
  EC50: 430 nM
[3]
  solubility: > 10000 µg/mL

## O=C(CCCOc1ccc2[nH]c3nc(O)nc-3cc2c1)N1CCN(Cc2cccc(C(F)(F)F)c2)CC1
[1]
  IC50: 9 nM
[2]
  EC50: 920 nM
[3]
  solubility: 2000 µg/mL (≈ 3.89 mM)

## O=C1CN2Cc3cc(OCCCC(=O)N4CCN(CC5CCCCC5)CC4)ccc3N=C2N1
[1]
  IC50: 6 nM
[2]
  EC50: 7230 nM
[3]
  solubility: > 5000 µg/mL

## O=C1CN2Cc3cc(OCCCC(=O)N4CCN(Cc5ccccc5)CC4)ccc3N=C2N1
[1]
  IC50: 8 nM
[2]
  EC50: 4150 nM
[3]
  solubility: > 5000 µg/mL

## COc1ccc(CN2CCN(C(=O)CCCOc3ccc4[nH]c5nc(O)nc-5cc4c3)CC2)cc1
[1]
  IC50: 3 nM
[2]
  EC50: 520 nM
[3]
  solubility: > 10000 µg/mL

## CC(C)(C)OC(=O)N1CCN(C(=O)CCCOc2ccc3[nH]c4nc(O)nc-4cc3c2)CC1
[1]
  IC50: 0.3 nM
[2]
  EC50: 270 nM
[3]
  solubility: < 10000 µg/mL

## O=C(CCCOc1ccc2[nH]c3nc(O)nc-3cc2c1)NCCN1CCCCC1
[1]
  IC50: 4 nM
[2]
  EC50: 4500 nM
[3]
  solubility: > 20000 µg/mL

## COc1ccc(C(=O)N2CCN(c3ccc4[nH]c5nc(O)nc-5cc4c3)CC2)cc1OC
[2]
  EC50: 37900 nM
[3]
  solubility: < 10000 µg/mL

## O=C(CCCOc1ccc2[nH]c3nc(O)nc-3cc2c1)N1CCN(CCC2CCCCC2)CC1
[1]
  IC50: 0.2 nM
[2]
  EC50: 54 nM
[3]
  solubility: < 10000 µg/mL

## Oc1nc2cc3cc(N4CCOCC4)ccc3[nH]c-2n1
[1]
  IC50: 20 nM
[2]
  EC50: 250 nM
[3]
  solubility: < 10000 µg/mL

## Oc1nc2cc3cc(N4CCCC4)ccc3[nH]c-2n1
[2]
  EC50: 2030 nM
[3]
  solubility: < 10000 µg/mL

## O=C(CCCOc1ccc2[nH]c3nc(O)nc-3cc2c1)N1CCN(c2ncccn2)CC1
[1]
  IC50: 7 nM
[2]
  EC50: 1220 nM
[3]
  solubility: > 10000 µg/mL

## O=C(CCCOc1ccc2[nH]c3nc(O)nc-3cc2c1)N1CCN(CC2CCCCO2)CC1 (stereo unspecified)
[1]
  IC50: 0.7 nM
[2]
  EC50: 2020 nM
[3]
  solubility: > 10000 µg/mL

## CCCC(CCC)CN1CCN(C(=O)CCCOc2ccc3[nH]c4nc(O)nc-4cc3c2)CC1
[1]
  IC50: 0.4 nM
[2]
  EC50: 680 nM
[3]
  solubility: < 10000 µg/mL

## O=C(CCCOc1ccc2[nH]c3nc(O)nc-3cc2c1)N1CCN(Cc2ccsc2)CC1
[1]
  IC50: 0.7 nM
[2]
  EC50: 380 nM
[3]
  solubility: > 10000 µg/mL

## O=C(CCCOc1ccc2[nH]c3nc(O)nc-3cc2c1)N1CCN(Cc2ccc(Cl)cc2)CC1
[1]
  IC50: 2 nM
[2]
  EC50: 170 nM
[3]
  solubility: < 10000 µg/mL

## O=C(CCCOc1ccc2[nH]c3nc(O)nc-3cc2c1)NC1CCN(Cc2ccccc2)CC1
[1]
  IC50: 0.7 nM
[2]
  EC50: 3700 nM
[3]
  solubility: > 20000 µg/mL

## O=C(O)C1CCN(c2ccc3[nH]c4nc(O)nc-4cc3c2)CC1
[1]
  IC50: 20 nM
[2]
  EC50: 30200 nM
[3]
  solubility: < 10000 µg/mL

## O=C(CCCCOc1ccc2[nH]c3nc(O)nc-3cc2c1)N1CCN(Cc2ccccc2)CC1
[1]
  IC50: 0.08 nM
[2]
  EC50: 47 nM
[3]
  solubility: > 10000 µg/mL

## Cn1c(O)nc2nc3ccc(OCCCC(=O)N4CCN(CC5CCCCC5)CC4)cc3cc21
[1]
  IC50: 80 nM
[2]
  EC50: > 58100 nM
[3]
  solubility: > 10000 µg/mL

## COC(=O)C1CCN(c2ccc3[nH]c4nc(O)nc-4cc3c2)CC1
[2]
  EC50: 280 nM
[3]
  solubility: < 10000 µg/mL

## CCOC(=O)N1CCN(c2ccc3[nH]c4nc(O)nc-4cc3c2)CC1
[1]
  IC50: 700 nM
[2]
  EC50: 3520 nM
[3]
  solubility: < 10000 µg/mL

## CN(C(=O)C1CCN(c2ccc3[nH]c4nc(O)nc-4cc3c2)CC1)C1CCCCC1
[2]
  EC50: > 37000 nM
[3]
  solubility: < 10000 µg/mL

## CCOC(=O)CN1CCN(C(=O)CCCOc2ccc3[nH]c4nc(O)nc-4cc3c2)CC1
[1]
  IC50: 2 nM
[2]
  EC50: 2440 nM
[3]
  solubility: > 10000 µg/mL

## O=C(CCCOc1ccc2[nH]c3nc(O)nc-3cc2c1)N1CCN(c2ccccn2)CC1
[1]
  IC50: 5 nM
[2]
  EC50: 670 nM
[3]
  solubility: > 10000 µg/mL

## CC(C)CN1CCN(C(=O)CCCOc2ccc3[nH]c4nc(O)nc-4cc3c2)CC1
[1]
  IC50: 1 nM
[2]
  EC50: 2430 nM
[3]
  solubility: > 10000 µg/mL

## COCCN1CCN(C(=O)CCCOc2ccc3[nH]c4nc(O)nc-4cc3c2)CC1
[1]
  IC50: 7 nM
[2]
  EC50: 20800 nM
[3]
  solubility: > 10000 µg/mL

## O=C(CCCOc1ccc2[nH]c3nc(O)nc-3cc2c1)N1CCN(C(c2ccccc2)c2ccccc2)CC1
[1]
  IC50: 3 nM
[2]
  EC50: 62 nM
[3]
  solubility: < 10000 µg/mL

## CN(CCc1ccccn1)C(=O)CCCOc1ccc2[nH]c3nc(O)nc-3cc2c1
[1]
  IC50: 4.5 nM
[2]
  EC50: 12400 nM
[3]
  solubility: > 10000 µg/mL

## O=C(CCCOc1ccc2[nH]c3nc(O)nc-3cc2c1)N1CCN(Cc2ccc(F)cc2)CC1
[1]
  IC50: 2 nM
[2]
  EC50: 530 nM
[3]
  solubility: > 10000 µg/mL

## O=C(CCCOc1ccc2[nH]c3nc(O)nc-3cc2c1)N1CCN(C(c2ccc(F)cc2)c2ccc(F)cc2)CC1
[1]
  IC50: 0.3 nM
[2]
  EC50: 130 nM
[3]
  solubility: < 10000 µg/mL

## O=C(c1ccccc1)N1CCN(c2ccc3[nH]c4nc(O)nc-4cc3c2)CC1
[1]
  IC50: 600 nM
[2]
  EC50: 6820 nM
[3]
  solubility: < 10000 µg/mL

## O=C(CCCOc1ccc2[nH]c3nc(O)nc-3cc2c1)N1CCN(Cc2cccs2)CC1
[1]
  IC50: 0.7 nM
[2]
  EC50: 380 nM
[3]
  solubility: > 10000 µg/mL

## O=C(CCCOc1ccc2[nH]c3nc(O)nc-3cc2c1)N1CCN(CC2CCCCCC2)CC1
[1]
  IC50: 0.2 nM
[2]
  EC50: 290 nM
[3]
  solubility: < 10000 µg/mL

## CN1CCN(C(=O)CCCOc2ccc3[nH]c4nc(O)nc-4cc3c2)CC1
[1]
  IC50: 7 nM
[2]
  EC50: 8900 nM
[3]
  solubility: > 20000 µg/mL

## O=C(CCCOc1ccc2[nH]c3nc(O)nc-3cc2c1)N1CCN(Cc2ccc3c(c2)OCO3)CC1
[1]
  IC50: 0.9 nM
[2]
  EC50: 330 nM
[3]
  solubility: 10000 µg/mL (≈ 20.4 mM)

## O=C(CCCOc1ccc2[nH]c3nc(O)nc-3cc2c1)N1CCN(c2cccc(C(F)(F)F)c2)CC1
[1]
  IC50: 0.6 nM
[2]
  EC50: 720 nM
[3]
  solubility: < 10000 µg/mL

## O=C(CCCOc1ccc2[nH]c3nc(O)nc-3cc2c1)N1CCN(C2CCCCCC2)CC1
[1]
  IC50: 0.9 nM
[2]
  EC50: 750 nM
[3]
  solubility: > 10000 µg/mL

## O=C(CCCOc1ccc2[nH]c3nc(O)nc-3cc2c1)N1CCN(Cc2ccc(C(F)(F)F)cc2)CC1
[1]
  IC50: 0.4 nM
[2]
  EC50: 2110 nM
[3]
  solubility: < 10000 µg/mL

## O=C(CCCOc1ccc2[nH]c3nc(O)nc-3cc2c1)N1CCN(CCc2ccccc2C(F)(F)F)CC1
[1]
  IC50: 0.3 nM
[2]
  EC50: 110 nM
[3]
  solubility: < 10000 µg/mL

## O=C(CCCCCOc1ccc2[nH]c3nc(O)nc-3cc2c1)N1CCN(CC2CCCCC2)CC1
[1]
  IC50: 0.6 nM
[2]
  EC50: 710 nM
[3]
  solubility: > 10000 µg/mL

## CCN(CC)c1ccc2[nH]c3nc(O)nc-3cc2c1
[4]
  IC50: 70 nM
[2]
  EC50: 1420 nM
[3]
  solubility: > 10000 µg/mL

## O=C(CCCOc1ccc2[nH]c3nc(O)nc-3cc2c1)N1CCNCC1
[1]
  IC50: 40 nM
[2]
  EC50: 53700 nM
[3]
  solubility: > 10000 µg/mL

## O=C(CCCOc1ccc2[nH]c3nc(O)nc-3cc2c1)N1CCN(CC2CCCC2)CC1
[1]
  IC50: 0.5 nM
[2]
  EC50: 1300 nM
[3]
  solubility: > 10000 µg/mL

## O=C(CCCOc1ccc2[nH]c3nc(O)nc-3cc2c1)N1CCC(N2CCCCC2)CC1
[1]
  IC50: 5 nM
[2]
  EC50: 11400 nM
[3]
  solubility: > 10000 µg/mL

## Cn1c(O)nc2nc3ccc(OCCCC(=O)N4CCN(Cc5ccccc5)CC4)cc3cc21
[1]
  IC50: 30 nM
[2]
  EC50: > 59100 nM
[3]
  solubility: > 10000 µg/mL

## O=C(CCCOc1ccc2[nH]c3nc(O)nc-3cc2c1)N1CCN(c2ccccc2)CC1
[1]
  IC50: 2 nM
[2]
  EC50: 50 nM
[3]
  solubility: < 10000 µg/mL

## O=C(CCCOc1ccc2[nH]c3nc(O)nc-3cc2c1)NC1CN2CCC1CC2 (stereo unspecified)
[1]
  IC50: 40 nM
[2]
  EC50: 12400 nM
[3]
  solubility: > 10000 µg/mL

## O=C(CCCOc1ccc2[nH]c3nc(O)nc-3cc2c1)N1CCN(CCc2ccccc2)CC1
[1]
  IC50: 2 nM
[2]
  EC50: 190 nM
[3]
  solubility: < 10000 µg/mL
